{"source": "paper PMC4927891", "about": "(Journal of Alzheimer's Disease, 2015)", "format_in_all_cases": "biochemical", "key": {"[1]": {"target": "CDK5/p25 (Homo sapiens, UniProt Q00535)", "sequence (Q00535 whole entry)": "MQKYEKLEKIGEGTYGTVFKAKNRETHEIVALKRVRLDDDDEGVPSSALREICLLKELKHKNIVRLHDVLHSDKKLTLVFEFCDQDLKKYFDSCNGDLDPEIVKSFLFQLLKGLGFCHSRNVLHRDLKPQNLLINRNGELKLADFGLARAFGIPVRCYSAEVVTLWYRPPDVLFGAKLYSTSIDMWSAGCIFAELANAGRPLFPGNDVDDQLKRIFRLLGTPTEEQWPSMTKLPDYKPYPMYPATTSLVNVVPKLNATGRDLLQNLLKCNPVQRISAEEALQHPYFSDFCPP", "assay": "Radiometric protein kinase assay, CDK5/p25 phosphotransferase activity", "conditions": "for % Activity Change 1 μM: peptide 1 μM, negative = inhibition; for % Activity Change 1 μM / % Activity Change 10 μM / % Activity Change 50 μM / % Activity Change 100 μM / % Activity Change 250 μM / % Activity Change 500 μM: vs control without inhibitor, duplicate; for % Activity Change 10 μM: peptide 10 μM; for % Activity Change 50 μM: peptide 50 μM; for % Activity Change 500 μM: peptide 500 μM", "outline": "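GST-tagged CDK5/p25 co-expressed in Sf9 cells via baculovirus, 15 nM final, with calf thymus histone H1 (1 mg/ml final) in MOPS pH 7.2 buffer with MgCl2, EGTA, EDTA, DTT. Reaction started with [γ-33P]ATP (250 μM stock, 0.8 μCi) and run 20 min at 30°C. Products were spotted on P81 paper, washed in 1% phosphoric acid and scintillation-counted. No-substrate blank was subtracted. Peptide tested 1–500 μM against 10% DMSO control, two experiments in duplicate.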"}, "[2]": {"target": "GSK3β (Homo sapiens, UniProt P49841)", "sequence (P49841 whole entry, species assumed)": "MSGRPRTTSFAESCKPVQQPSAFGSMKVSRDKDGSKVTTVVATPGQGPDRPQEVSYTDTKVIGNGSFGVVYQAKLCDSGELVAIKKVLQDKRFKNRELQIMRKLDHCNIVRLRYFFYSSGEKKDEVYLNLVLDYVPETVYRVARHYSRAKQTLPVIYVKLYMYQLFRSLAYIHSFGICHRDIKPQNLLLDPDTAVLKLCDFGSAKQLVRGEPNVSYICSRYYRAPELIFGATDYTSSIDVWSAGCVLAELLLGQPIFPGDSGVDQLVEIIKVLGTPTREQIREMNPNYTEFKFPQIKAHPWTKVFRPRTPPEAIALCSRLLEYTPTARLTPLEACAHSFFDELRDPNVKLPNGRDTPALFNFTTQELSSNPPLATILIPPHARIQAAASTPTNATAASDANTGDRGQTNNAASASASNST", "assay": "Radiometric protein kinase assay, GSK3β phosphotransferase activity", "conditions": "for % Activity Change 1 μM: peptide 1 μM, positive = activation; for % Activity Change 10 μM: peptide 10 μM; for % Activity Change 50 μM: peptide 50 μM; for GSK3β phosphotransferase activity activated by % compared to control / % Activity Change 500 μM: peptide 500 μM", "outline": "(§1)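 Reaction is started with [γ-33P]ATP (250 μM stock, 0.8 μCi), with peptide at six levels (1–500 μM) or 10% DMSO. Run 30°C, 20 min, then spot onto P81 paper, wash in 1% phosphoric acid and scintillation count. Substrate-free blank is subtracted. Duplicates, repeated twice.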"}, "[3]": {"target": "ERK1 (Homo sapiens, UniProt P27361)", "sequence (P27361 whole entry, species assumed)": "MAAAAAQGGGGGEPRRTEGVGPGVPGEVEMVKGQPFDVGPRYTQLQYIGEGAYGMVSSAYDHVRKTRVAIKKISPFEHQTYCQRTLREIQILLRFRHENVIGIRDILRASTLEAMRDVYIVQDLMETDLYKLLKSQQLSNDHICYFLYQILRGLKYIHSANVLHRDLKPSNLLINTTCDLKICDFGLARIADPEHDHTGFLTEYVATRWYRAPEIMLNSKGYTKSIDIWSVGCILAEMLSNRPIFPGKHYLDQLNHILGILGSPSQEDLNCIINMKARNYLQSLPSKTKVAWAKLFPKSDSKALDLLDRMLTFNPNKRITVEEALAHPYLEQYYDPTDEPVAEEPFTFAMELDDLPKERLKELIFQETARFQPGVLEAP", "assay": "Radiometric protein kinase assay, ERK1 phosphotransferase activity", "conditions": "for % Activity Change 1 μM: peptide 1 μM; for % Activity Change 10 μM: peptide 10 μM; for % Activity Change 50 μM: peptide 50 μM; for ERK1 activity inhibited by % compared to control / % Activity Change 500 μM: peptide 500 μM", "outline": "as §1"}, "[4]": {"target": "CDK5/p35 (Homo sapiens, UniProt Q00535)", "sequence (Q00535 whole entry)": "as the sequence (Q00535 whole entry) above", "assay": "Radiometric protein kinase assay, CDK5/p35 phosphotransferase activity", "conditions": "for % Activity Change 1 μM: peptide 1 μM; for % Activity Change 1 μM / % Activity Change 10 μM / % Activity Change 50 μM / % Activity Change 100 μM / % Activity Change 250 μM / % Activity Change 500 μM: duplicate; for % Activity Change 10 μM: peptide 10 μM; for % Activity Change 50 μM: peptide 50 μM; for % Activity Change 500 μM: peptide 500 μM"}}, "note": "Peptide text beside a SMILES is read from it.", "data": [{"smiles": "CC[C@H](C)[C@H](NC(=O)[C@H](CCC(N)=O)NC(=O)[C@@H](NC(=O)[C@H](CCSC)NC(=O)[C@H](CCCCN)NC(=O)[C@H](CO)NC(=O)[C@@H](NC(=O)[C@H](CCSC)NC(=O)[C@H](CC(C)C)NC(=O)[C@H](CC(N)=O)NC(=O)[C@@H](NC(=O)[C@@H](NC(=O)[C@H](CO)NC(=O)[C@H](CC(C)C)NC(=O)[C@H](C)NC(=O)[C@H](CCCNC(=N)N)NC(=O)[C@H](CCC(=O)O)NC(=O)[C@H](Cc1ccc(O)cc1)NC(=O)[C@H](Cc1ccccc1)NC(=O)[C@H](C)NC(=O)[C@H](CC(N)=O)NC(=O)[C@@H](N)CCCCN)[C@@H](C)CC)[C@@H](C)CC)[C@@H](C)O)C(C)C)C(=O)N[C@@H](CC(N)=O)C(=O)N[C@H](C(=O)O)C(C)C", "note": "[p5-MT] (H-KNAFYERALSIINLMTSKMVQINV-OH)", "values": [{"measurement": "IC50", "setting": "[1]", "result": 119, "unit": "µM"}, {"measurement": "% Activity Change 1 μM", "setting": "[1]", "result": 2, "unit": "%"}, {"measurement": "% Activity Change 10 μM", "setting": "[1]", "result": "–8%"}, {"measurement": "% Activity Change 50 μM", "setting": "[1]", "result": "–22%"}, {"measurement": "CDK5/p25 phosphotransferase activity inhibited by % compared to control", "setting": "[1]; peptide 100 μM", "result": 46, "unit": "%"}, {"measurement": "% Activity Change 100 μM", "setting": "[1]; peptide 100 μM", "result": "–46%"}, {"measurement": "% Activity Change 250 μM", "setting": "[1]; peptide 250 μM", "result": "–73%"}, {"measurement": "% Activity Change 500 μM", "setting": "[1]", "result": "–85%"}, {"measurement": "% Activity Change 1 μM", "setting": "[2]; duplicate", "result": "–1%"}, {"measurement": "% Activity Change 10 μM", "setting": "[2]; duplicate", "result": 3, "unit": "%"}, {"measurement": "% Activity Change 50 μM", "setting": "[2]; duplicate", "result": 6, "unit": "%"}, {"measurement": "GSK3β phosphotransferase activity activated by % compared to control", "setting": "[2]", "result": 40, "unit": "%"}, {"measurement": "% Activity Change 500 μM", "setting": "[2]; duplicate", "result": 40, "unit": "%"}, {"measurement": "IC50", "setting": "[3]", "result": 425, "unit": "µM"}, {"measurement": "% Activity Change 1 μM", "setting": "[3]; duplicate", "result": 1, "unit": "%"}, {"measurement": "% Activity Change 10 μM", "setting": "[3]; duplicate", "result": 0, "unit": "%"}, {"measurement": "% Activity Change 50 μM", "setting": "[3]; duplicate", "result": "–2%"}, {"measurement": "% Activity Change 250 μM", "setting": "[3]; peptide 250 μM, duplicate", "result": "–35%"}, {"measurement": "ERK1 activity inhibited by % compared to control", "setting": "[3]", "result": 54, "unit": "%"}, {"measurement": "% Activity Change 500 μM", "setting": "[3]; duplicate", "result": "–54%"}, {"measurement": "IC50", "setting": "[4]", "result": 83, "unit": "µM"}, {"measurement": "% Activity Change 1 μM", "setting": "[4]", "result": "–3%"}, {"measurement": "% Activity Change 10 μM", "setting": "[4]", "result": "–14%"}, {"measurement": "% Activity Change 50 μM", "setting": "[4]", "result": "–35%"}, {"measurement": "CDK5/p35 phosphotransferase activity inhibited by % compared to control", "setting": "[4]; peptide 100 μM", "result": 57, "unit": "%"}, {"measurement": "% Activity Change 100 μM", "setting": "[4]; peptide 100 μM", "result": "–57%"}, {"measurement": "% Activity Change 250 μM", "setting": "[4]; peptide 250 μM", "result": "–73%"}, {"measurement": "% Activity Change 500 μM", "setting": "[4]", "result": "–84%"}]}, {"smiles": "CC[C@H](C)[C@H](NC(=O)[C@H](CCC(N)=O)NC(=O)[C@H](CC(C)C)NC(=O)[C@H](CCSC)NC(=O)[C@H](CCCCN)NC(=O)[C@H](CO)NC(=O)[C@H](CO)NC(=O)[C@H](CCSC)NC(=O)[C@H](CC(C)C)NC(=O)[C@H](CC(N)=O)NC(=O)[C@@H](NC(=O)[C@@H](NC(=O)[C@H](CO)NC(=O)[C@H](CC(C)C)NC(=O)[C@H](CS)NC(=O)[C@H](CCCNC(=N)N)NC(=O)[C@H](CC(=O)O)NC(=O)[C@H](Cc1c[nH]c2ccccc12)NC(=O)[C@H](Cc1ccccc1)NC(=O)[C@H](C)NC(=O)[C@H](CCC(=O)O)NC(=O)[C@@H](N)CCCCN)C(C)C)[C@@H](C)CC)C(=O)N[C@@H](CC(N)=O)C(=O)N[C@@H](C)C(=O)O", "note": "[p5-WT] (H-KEAFWDRCLSVINLMSSKMLQINA-OH)", "values": [{"measurement": "IC50", "setting": "[1]", "result": 169, "unit": "µM"}, {"measurement": "% CFC (percent change from control)", "setting": "[1]; 79-peptide scan, relative to p5-WT peptide (#1), negative = greater inhibition", "result": 0, "unit": "%"}, {"measurement": "% Activity Change 1 μM", "setting": "[1]", "result": 0, "unit": "%"}, {"measurement": "% Activity Change 10 μM", "setting": "[1]", "result": "–13%"}, {"measurement": "% Activity Change 50 μM", "setting": "[1]", "result": "–20%"}, {"measurement": "% Activity Change 100 μM", "setting": "[1]; peptide 100 μM", "result": "–41%"}, {"measurement": "CDK5/p25 phosphotransferase activity inhibited by % compared to control", "setting": "[1]; peptide 250 μM", "result": 59, "unit": "%"}, {"measurement": "% Activity Change 250 μM", "setting": "[1]; peptide 250 μM", "result": "–59%"}, {"measurement": "% Activity Change 500 μM", "setting": "[1]", "result": "–72%"}, {"measurement": "% Activity Change 1 μM", "setting": "[2]; duplicate", "result": "–3%"}, {"measurement": "% Activity Change 10 μM", "setting": "[2]; duplicate", "result": "–1%"}, {"measurement": "% Activity Change 50 μM", "setting": "[2]; duplicate", "result": 0, "unit": "%"}, {"measurement": "% Activity Change 100 μM", "setting": "[2]; peptide 100 μM, duplicate", "result": 8, "unit": "%"}, {"measurement": "GSK3β phosphotransferase activity activated by % compared to control", "setting": "[2]", "result": 24, "unit": "%"}, {"measurement": "% Activity Change 500 μM", "setting": "[2]; duplicate", "result": 24, "unit": "%"}, {"measurement": "% Activity Change 1 μM", "setting": "[3]; duplicate", "result": 0, "unit": "%"}, {"measurement": "% Activity Change 10 μM", "setting": "[3]; duplicate", "result": 0, "unit": "%"}, {"measurement": "% Activity Change 50 μM", "setting": "[3]; duplicate", "result": "–3%"}, {"measurement": "% Activity Change 100 μM", "setting": "[3]; peptide 100 μM, duplicate", "result": "–6%"}, {"measurement": "ERK1 activity inhibited by % compared to control", "setting": "[3]", "result": 25, "unit": "%"}, {"measurement": "% Activity Change 500 μM", "setting": "[3]; duplicate", "result": "–25%"}, {"measurement": "IC50", "setting": "[4]", "result": 217, "unit": "µM"}, {"measurement": "% Activity Change 1 μM", "setting": "[4]", "result": 2, "unit": "%"}, {"measurement": "% Activity Change 10 μM", "setting": "[4]", "result": "–2%"}, {"measurement": "% Activity Change 50 μM", "setting": "[4]", "result": "–10%"}, {"measurement": "% Activity Change 100 μM", "setting": "[4]; peptide 100 μM", "result": "–29%"}, {"measurement": "CDK5/p35 activity inhibited by % compared to control", "setting": "[4]; peptide 250 μM", "result": 53, "unit": "%"}, {"measurement": "% Activity Change 250 μM", "setting": "[4]; peptide 250 μM", "result": "–53%"}, {"measurement": "% Activity Change 500 μM", "setting": "[4]", "result": "–76%"}]}]}
